Measurements published in PMC5010991 (Molecular cancer therapeutics, 2016).

Tests used:
T98G cells [1] = assay: Cell number using WST-1; assay type: cell-based, human; conditions: for reduction of cell number: T98G, 10 µM, WST-1
Procedure, shortened: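 T98G cells (ATCC, STR-authenticated, under 6 months in culture) grown in DMEM or RPMI with 10% FBS, 100 U/mL penicillin and 100 µg/mL streptomycin at 37°C, 5% CO2. Cells exposed to test compound at 10 µM, with nocodazole or paclitaxel (10 µM each) run in parallel. Cell number followed over 72 hrs by WST-1 per kit protocol. Mean ± SEM of at least 3 independent experiments.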

T98G cells [2] = assay: Live cell imaging of EB3-GFP on assembling MTs; assay type: cell-based, human; conditions: nocodazole 1 µM, by 15 min
Procedure, shortened: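 T98G cells transfected with EB3-GFP and RFP-CenpB to mark growing MT plus ends and centromeres. Treated with test compound (0.5 or 3 µM) or nocodazole (1 µM). Movies of 30 sec at 500 ms intervals were taken on a deconvolution microscope starting 10 min after drug addition. Images were deconvolved, and MT assembly rates were tracked in interphase cells.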

bovine brain tubulin = assay: Cell-free MT assembly assay with purified tubulin; assay type: biochemical
[3] = system: MDA-MB-231 breast cancer cells; assay: Viability of positive-control breast cancer cells; assay type: cell-based; conditions: MDA-MB-231, by 72 hrs

## COC(=O)Nc1nc2ccc(C(=O)c3cccs3)cc2[nH]1 [nocodazole]
T98G cells [1]; 12 hrs
  reduction of cell number: 10–15%
T98G cells [1]; 72 hrs
  reduction of cell number: 34%
T98G cells [2]
  assembling MTs in live cells: abolished all assembling MTs
Bovine brain tubulin
  level of free tubulin: triggered an increase the free tubulin

## CC(=O)O[C@H]1C(=O)[C@@]2(C)[C@H]([C@H](OC(=O)c3ccccc3)[C@]3(O)C[C@H](OC(=O)[C@H](O)[C@@H](NC(=O)c4ccccc4)c4ccccc4)C(C)=C1C3(C)C)[C@]1(OC(C)=O)CO[C@@H]1C[C@@H]2O [paclitaxel]
[3]
  viability: reduced the viability
T98G cells [1]; 12 hrs
  reduction of cell number: 10–15%
T98G cells [1]; 72 hrs
  reduction of cell number: inactive
Bovine brain tubulin
  level of free tubulin: decrease in free tubulin levels

## Z-DEVD-FMK
T98G cells [1]; Z-DEVD-FMK 10 µM, 15 min preincubation, ST-11 10 µM
  effect of caspase-3 inhibition on the antineoplastic action of ST-11: blocked the antineoplastic action of ST-11
